Consider 37 sequences from the array DNA melting data of Ke et al. (doi:10.1101/2024.01.08.574731).

Data set [1] in a line: folding enthalpy; higher = less favourable; fluorescence melt of hairpins on a sequencing array, two-state fit. Particulars: sodium 0.088 M. An outline of the steps:
(§1)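 Library hairpins on a sequenced MiSeq flow cell carried annealed Cy3 and quencher oligos, and their Cy3 fluorescence was imaged in 50 mM Na-HEPES pH 8.0 with 25 mM NaCl, in 2.5 °C steps up to 60 °C. Signals were normalised to Cy3 before quenching and to control constructs. Melting temperature and folding enthalpy were obtained from bootstrapped two-state fits, combined by inverse-variance weighting across four replicates, and the fitted temperatures were then raised by 9.35 °C to match UV melts.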

Data set [2] is described as follows: melting temperature; fluorescence melt of hairpins on a sequencing array, two-state fit, raised by 9.35 °C to match UV melts. Conditions: sodium 0.088 M. In short, it runs like this:
as §1

Take GTTTTTGGAAACGAAAAC (((((.(....).))))): the folding enthalpy in data set [1] is -31.3 kcal/mol. Moreover, the Tm in data set [2] came out at 40.4 °C.
On to GGAAATGGAAACATTTCC (((((((....))))))), for which the folding enthalpy in data set [1] was -41.5 kcal/mol. For the same sequence, the Tm in data set [2] was 56.5 °C.
Turning to GGACGGGGAAACCCGCCC ((.((((....)))).)), the folding enthalpy in data set [1] is -34.1 kcal/mol. Besides, the Tm in data set [2] was determined as 58.7 °C.
In the same order, the values of GCTAGCCGAAAGGCAAGC (((.(((....))).))) are -27 kcal/mol and 60 °C.
In the same order, the values of GATCCAGTCCTGGATC ((((((....)))))) are -44.6 kcal/mol and 56.5 °C.
In the same order, the values of GGCAACGAAAGTTGCGCC ((((((....)))..))) are -7.94 kcal/mol and 59.2 °C.
Take GCGGATCACCGC ((((....)))): the folding enthalpy in data set [1] is -25.8 kcal/mol. For the same sequence, the Tm in data set [2] came out at 59 °C.
Turning to GCCACCGAAAGGTGCGGC ((((((....)))..))), the folding enthalpy in data set [1] was -13.1 kcal/mol. Moreover, the Tm in data set [2] came out at 60.8 °C.
As to GAAACCCGAAAGGGCTTC (((.(((....))).))), in data set [1], the folding enthalpy is -24.9 kcal/mol. Besides, in data set [2], the Tm was 46.4 °C.
On the same counts, the results for GCAGGCGGAAACGCCCAC (..((((....))))..) are -6.7 kcal/mol and 27.1 °C.
In the same order, the values of GTATTGGGAAACCAATAC (((((((....))))))) are -43.7 kcal/mol and 53.8 °C.
In the same order, the values of GTCTGGGCGAAAGCCGAC (((..(((....)))))) are -14.6 kcal/mol and 44.4 °C.
Regarding GTCAATGGAAACGTTGAC (((((.(....).))))), the folding enthalpy in data set [1] was -31.2 kcal/mol. Moreover, the Tm in data set [2] turned out to be 48.1 °C.
GCCGTGGGAAACCACAGC ((.((((....)))).)): the folding enthalpy in data set [1] was -18.6 kcal/mol. Besides, the Tm in data set [2] stood at 49.4 °C.
In the same order, the values of GGGTAATCGAAAGATCCC (((..(((....)))))) are -25 kcal/mol and 35.9 °C.
For the sequence GGCATATCGAAAGATGCC (((..(((....)))))), the folding enthalpy in data set [1] is -29 kcal/mol. Besides, the Tm in data set [2] was found to be 50.1 °C.
Regarding GCATGTCGAAAGACGTGC (((.(((....))).))), in data set [1], the folding enthalpy was -36.8 kcal/mol. Besides, in data set [2], the Tm amounted to 65.6 °C.
In the same order, the values of GTTAGCACGAAAGTGAAC (((..(((....)))))) are -11.6 kcal/mol and 27 °C.
In the same order, the values of GCGTCAGGAAACTGGCGC (((.(((....))).))) are -43.8 kcal/mol and 63 °C.
In the case of GGGATCTCGAAAGAGCCC (((..(((....)))))), the folding enthalpy in data set [1] was -27.9 kcal/mol. Also, in data set [2], the Tm was 51.2 °C.
For the sequence GCCCTACGAAAGTAGGC (((.(((....)))))), the folding enthalpy in data set [1] was -13 kcal/mol. Besides, the Tm in data set [2] was 56.8 °C.
On the same counts, the results for GACTGTCCGAAAGGAGTC (((..(((....)))))) are -14.6 kcal/mol and 36.1 °C.
With GATCTGTGCCAGATC ((((((...)))))), the folding enthalpy in data set [1] was -38 kcal/mol. Further, the Tm in data set [2] was found to be 51.1 °C.
For GATCTGGCTTCAGATC ((((((....)))))), the folding enthalpy in data set [1] was -37.8 kcal/mol. The Tm in data set [2] was found to be 50.6 °C.
On the same counts, the results for GGACCACGAAAGTGCTCC (((.(((....))).))) are -25.9 kcal/mol and 41.5 °C.
In the same order, the values of GACTGCGAAAGCACTGTC ((((((....)))..))) are -12.8 kcal/mol and 39.9 °C.
With GTAATGCGAAAGCACTAC (((.(((....))).))), the folding enthalpy in data set [1] was -19.9 kcal/mol. For the same sequence, the Tm in data set [2] stood at 39.4 °C.
Turning to GCATCCGAAAGGATATGC ((((((....)))..))), the folding enthalpy in data set [1] was -15.7 kcal/mol. Besides, in data set [2], the Tm was found to be 47.6 °C.
With GATCGTGCCGACGATC ((((((....)))))), the folding enthalpy in data set [1] is -49.2 kcal/mol. For the same sequence, the Tm in data set [2] came out at 56.4 °C.
On the same counts, the results for GCGGCCGGAAACAGCCGC (((((.(....).))))) are -22.9 kcal/mol and 64.8 °C.
On the same counts, the results for GCCTGCGAAAGCACGGGC ((((((....)))..))) are -22.4 kcal/mol and 53 °C.
On the same counts, the results for GCGGACGAAAGTCAACGC ((((((....)))..))) are -42 kcal/mol and 54.3 °C.
On to CGGTCGGAAACGAAGCCG ((((((....)))..))), for which, in data set [1], the folding enthalpy is -24.1 kcal/mol. In addition, in data set [2], the Tm came out at 38.1 °C.
In the same order, the values of GGGTTCGAAAGAATACCC ((((((....)))..))) are -24.9 kcal/mol and 40.5 °C.
On the same counts, the results for GCGGACGAAAGTCTCGC ((((((....))).))) are -18.9 kcal/mol and 55.2 °C.
As to GCTCTGCGAAAGCCCAGC (((..((....))..))), in data set [1], the folding enthalpy was -9.22 kcal/mol. For the same sequence, the Tm in data set [2] was found to be 30.5 °C.
For GTGCGGGCGAAAGCCCAC (((..(((....)))))), in data set [1], the folding enthalpy was -10.3 kcal/mol. Also, the Tm in data set [2] was 62.1 °C.
